Assay results published in ChEMBL document CHEMBL4673255, “Acylated 1H-1,2,4-Triazol-5-amines Targeting Human Coagulation Factor XIIa and Thrombin: Conventional and Microscale Synthesis, Anticoagulant Properties, and Mechanism of Action” (J Med Chem, 2020).
Calls of active or inactive are those of the source. No cut-off for these calls is given here.

Tests used:
[1] = tested on: Blood; assay: Anticoagulant activity in human blood assessed as increase in activated partial thromboplastin time at 300 uM incubated for 1 min by aPTT reagent based assay relative to control; assay type: functional
Summary of the method: (§1)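 Compounds were tested at 300 µM, and the increase was expressed relative to DMSO. The doubling concentration (EC2×) is the concentration prolonging aPTT twofold. At least triplicate, mean ± SD.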

[2] = Inhibition of porcine trypsin using Z-Gly-Gly-Arg-AMC as fluorogenic substrate measured at 1 min interval for 1 hr by fluorometric assay; parameters: species or system Sus scrofa
[3] = tested on: Blood; assay: Effect on blood coagulation in human blood assessed as increase in prothrombin time at 300 uM incubated for 3 mins followed by CaCl2 addition by PT reagent based assay relative to control; assay type: ADME, tissue-based; details: 0.05 h
Summary of the method: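 Clotting was started with PT reagent already containing CaCl2, prewarmed to 37 °C, and clotting time was recorded. Increase is given relative to DMSO; at least triplicate, mean ± SD.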

[4] = target: T1, Prothrombin (Homo sapiens, UniProt P00734); assay: Inhibition of human coagulation factor alpha-thrombin at 33 uM using Boc-Val-Pro-Arg-AMC as fluorogenic substrate measured at 1 min interval for 1 hr by fluorometric assay relative to control
[5] = target: T2, Coagulation factor XII (Homo sapiens) (UniProt P00748); assay: Inhibition of human coagulation factor XIIA in presence of Boc-Gln-Gly-Arg-AMC as fluorogenic substrate at 1 uM measured at 1 min interval for 1 hr by fluorometric assay relative to control
T2 sequence (whole entry): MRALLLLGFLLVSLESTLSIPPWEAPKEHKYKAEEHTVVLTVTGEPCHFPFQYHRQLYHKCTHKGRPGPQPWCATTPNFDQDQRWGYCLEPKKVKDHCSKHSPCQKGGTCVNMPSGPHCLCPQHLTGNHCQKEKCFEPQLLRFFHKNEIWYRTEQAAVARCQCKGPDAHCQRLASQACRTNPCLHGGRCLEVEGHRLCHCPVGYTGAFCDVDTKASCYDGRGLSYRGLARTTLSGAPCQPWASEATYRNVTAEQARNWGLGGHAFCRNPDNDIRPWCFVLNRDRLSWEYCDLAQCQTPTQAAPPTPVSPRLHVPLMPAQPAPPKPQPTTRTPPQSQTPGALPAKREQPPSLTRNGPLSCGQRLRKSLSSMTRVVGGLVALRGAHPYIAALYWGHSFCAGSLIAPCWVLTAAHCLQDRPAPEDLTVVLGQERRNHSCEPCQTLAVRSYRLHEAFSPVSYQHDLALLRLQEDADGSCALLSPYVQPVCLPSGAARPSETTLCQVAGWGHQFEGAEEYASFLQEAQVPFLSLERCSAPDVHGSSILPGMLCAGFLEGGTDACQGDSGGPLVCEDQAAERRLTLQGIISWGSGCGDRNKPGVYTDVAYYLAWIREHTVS
Summary of the method: (§2)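 Screening of crude microscale amide-coupling products. Conversion was measured by 1H NMR and product content normalised to 76 µmol/L in DMSO, then tested at 1 µM and 100 nM in the fluorogenic FXIIa or thrombin assay. A 0-conversion reaction served as blank. Percent inhibition is from triplicates.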

[6] = target: T2, Coagulation factor XII (Homo sapiens); assay: […] inhibition of human coagulation factor XIIA using Boc-Gln-Gly-Arg-AMC as fluorogenic substrate measured every 87 sec for 180 mins by time-dependent fluorescence assay
Summary of the method: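 Fluorescence (ex 355/em 460 nm) was read at once, every 87 s, for up to 180 min. IC50 was computed at each time point and plotted against time.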

[7] = target: T3, Coagulation factor XII (Homo sapiens, UniProt P00748); assay: Inhibition of human coagulation factor XIIA using Boc-Gln-Gly-Arg-AMC as fluorogenic substrate measured at 1 min interval for 1 hr by fluorometric assay
T3 sequence (P00748 whole entry): T2 sequence (whole entry)

[8] = target: T4, Coagulation factor X (Homo sapiens, UniProt P00742); assay: Inhibition of human coagulation factor Xa using Boc-Ile-Glu-Gly-Arg-AMC as fluorogenic substrate measured at 1 min interval for 1 hr by fluorometric assay
[9] = target: Plasminogen (Homo sapiens, UniProt P00747); assay: Inhibition of human plasmin using Mes-dArg-Phe-Arg-AMC as fluorogenic substrate measured at 1 min interval for 1 hr by fluorometric assay
[10] = species: Homo sapiens; assay: Selectivity index, ratio of IC50 for inhibition of human coagulation factor alpha-thrombin using Boc-Val-Pro-Arg-AMC as fluorogenic substrate to IC50 for inhibition of human coagulation factor XIIA using Boc-Gln-Gly-Arg-AMC as fluorogenic substrate incubated for 1 hr by fluorometric assay
[11] = target: Coagulation factor XI (Homo sapiens, UniProt P03951); assay: Inhibition of human coagulation factor XIA using Mes-dArg-Pro-Arg-AMC as fluorogenic substrate measured at 1 min interval for 1 hr by fluorometric assay
[12] = target: T1, Prothrombin; assay: Inhibition of human coagulation factor alpha-thrombin using Boc-Val-Pro-Arg-AMC as fluorogenic substrate measured at 1 min interval for 1 hr by fluorometric assay
[13] = target: T2, Coagulation factor XII (Homo sapiens); assay: Inhibition of human coagulation factor XIIA using Boc-Gln-Gly-Arg-AMC as fluorogenic substrate at 100 nM measured at 1 min interval for 1 hr by fluorometric assay relative to control; summary of the method: as §2
[14] = target: Plasma kallikrein (Homo sapiens, UniProt P03952); assay: Inhibition of human kallikrein using Mes-dArg-Pro-Arg-AMC as fluorogenic substrate measured at 1 min interval for 1 hr by fluorometric assay
[15] = target: T1, Prothrombin; assay: Inhibition of human coagulation factor thrombin using Boc-Val-Pro-Arg-AMC as fluorogenic substrate at 100 nM measured at 1 min interval for 1 hr by fluorometric assay relative to control; summary of the method: as §2
[16] = target: T5, Urokinase-type plasminogen activator (Homo sapiens, UniProt P00749); assay: Inhibition of human uPA using Tos-Gly-Pro-Arg-AMC as fluorogenic substrate at 5 uM measured at 1 min interval for 1 hr by fluorometric assay relative to control
[17] = tested on: Plasma; assay: (§3) Anticoagulant activity in human platelet-rich plasma assessed as reduction in TF-induced thrombin generation by measuring amplitude of thrombin peak at 1 uM preincubated for 15 mins followed by TF addition by Z-Gly-Gly-Arg-AMC substrate based calibrated automated thrombography (reference value: 63 +/- 3.7 AU/L); assay type: functional; details: 0.25 h
Summary of the method: (§4)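 Tissue-factor-triggered homogeneous thrombin generation followed by fluorogenic substrate cleavage. Read-outs: clotting time (T1/2), peak amplitude (Amax, AU/L), time to peak (Tmax) and ETP (AU·min/L). DMSO and buffer served as controls. n = 3, mean ± SD.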

[18] = tested on: Plasma; assay: as §3, with “endogenous” for “amplitude of”, “potential” for “peak”, “1203” for “63”, “44 AU.min/L)” for “3.7 AU/L)”; assay type: functional; details: 0.25 h; summary of the method: as §4
[19] = tested on: Plasma; assay: as §3, with “Tmax” for “amplitude”, “clotting time” for “thrombin peak”, “8.1” for “63”, “0.6 min)” for “3.7 AU/L)”; assay type: functional, cell-free; summary of the method: as §4
[20] = target: T4, Coagulation factor X; assay: Inhibition of human coagulation factor Xa using Boc-Ile-Glu-Gly-Arg-AMC as fluorogenic substrate at 1 uM measured at 1 min interval for 1 hr by fluorometric assay relative to control
[21] = tested on: Plasma; assay: Anticoagulant activity in human platelet-rich plasma assessed as reduction in TF-induced thrombin generation by measuring half life of clotting time at 1 uM preincubated for 15 mins followed by TF addition by Z-Gly-Gly-Arg-AMC substrate based calibrated automated thrombography (Rvb= 3 +/- 0.5 min); assay type: functional, cell-free; summary of the method: as §4
[22] = tested on: Blood; assay: Anticoagulant activity in human blood assessed as activated partial thromboplastin time at 300 uM incubated for 1 min by aPTT reagent based assay (reference value: 44 sec); assay type: functional; summary of the method: as §1
[23] = target: T6, Monoglyceride lipase (Homo sapiens, UniProt Q99685); assay: Inhibition of human recombinant MAGL using 1,3-dihydroxypropan-2-yl 4-pyren-1-ylbutanoate as substrate measured after 45 mins by reverse-phase HPLC-based fluorescence assay
T6 sequence (Q99685 whole entry): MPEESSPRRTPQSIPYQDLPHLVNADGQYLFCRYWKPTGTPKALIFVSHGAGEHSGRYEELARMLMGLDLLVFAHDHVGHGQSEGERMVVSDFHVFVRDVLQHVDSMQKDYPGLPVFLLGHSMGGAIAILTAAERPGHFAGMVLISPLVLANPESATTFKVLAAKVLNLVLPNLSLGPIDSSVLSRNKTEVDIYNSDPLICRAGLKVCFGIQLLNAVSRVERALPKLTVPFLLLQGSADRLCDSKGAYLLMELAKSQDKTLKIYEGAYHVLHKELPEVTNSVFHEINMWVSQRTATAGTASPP

[24] = target: T7, Fatty-acid amide hydrolase 1 (Rattus norvegicus, UniProt P97612); assay: Inhibition of FAAH in rat brain membrane using N-(2-hydroxyethyl)-4-pyren-1-ylbutanamide as substrate measured after 60 mins by reverse-phase HPLC-based fluorescence assay; assay type: cell membranes
T7 sequence (P97612 whole entry): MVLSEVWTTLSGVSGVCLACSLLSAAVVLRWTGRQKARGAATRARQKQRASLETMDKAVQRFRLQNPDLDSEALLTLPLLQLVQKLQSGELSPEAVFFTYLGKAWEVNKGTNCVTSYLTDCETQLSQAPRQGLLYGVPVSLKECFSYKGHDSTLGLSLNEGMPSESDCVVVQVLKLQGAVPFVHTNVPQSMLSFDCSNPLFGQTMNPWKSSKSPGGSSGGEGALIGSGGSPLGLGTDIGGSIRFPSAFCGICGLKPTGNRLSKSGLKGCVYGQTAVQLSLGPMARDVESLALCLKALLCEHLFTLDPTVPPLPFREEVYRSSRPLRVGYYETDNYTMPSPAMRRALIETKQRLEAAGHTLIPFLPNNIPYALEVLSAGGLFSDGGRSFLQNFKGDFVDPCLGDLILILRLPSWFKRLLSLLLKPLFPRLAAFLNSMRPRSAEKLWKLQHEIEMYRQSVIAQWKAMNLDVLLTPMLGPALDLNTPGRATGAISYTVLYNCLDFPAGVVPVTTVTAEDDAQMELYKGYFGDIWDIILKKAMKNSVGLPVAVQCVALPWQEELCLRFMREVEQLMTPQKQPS

[25] = target: T5, Urokinase-type plasminogen activator; assay: Inhibition of human uPA using Tos-Gly-Pro-Arg-AMC as fluorogenic substrate measured at 1 min interval for 1 hr by fluorometric assay
[26] = tested on: HepG2; assay: Cytotoxicity against human HepG2 cells assessed as reduction in cell viability at 100 uM incubated for 48 hrs by alamar blue assay relative to control; assay type: cell-based; details: hepg2, 48 h
[27] = target: T2, Coagulation factor XII (Homo sapiens); assay: Binding affinity to human plasma coagulation factor XIIA assessed as compound-adduct formation by measuring change in molecular mass at molar ratio of 1:20 measured after 4 mins by SEC/ESI-TOF mass spectra analysis; assay type: cell-free
Summary of the method: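 β-FXIIa incubated with inhibitor at a 1:20 molar ratio, then size-exclusion chromatography coupled to ESI-MS to measure the mass of enzyme–inhibitor complexes. Further runs checked complex stability to probe reversibility.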

[28] = target: T1, Prothrombin; assay: Inhibition of human coagulation factor alpha-thrombin using Boc-Val-Pro-Arg-AMC as fluorogenic substrate at 2 uM measured at 1 min interval for 1 hr by fluorometric assay relative to control
[29] = tested on: Plasma; assay: Antiplatelet activity in […] assessed as inhibition of MDA-MB-231-induced platelet aggregation at 0.1 to 10 uM by light transmission aggregometry; assay type: functional; details: Homo sapiens, dose 0.1-10 µM
[30] = tested on: CCF-STTG1; assay: Cytotoxicity against human CCF-STTG1 cells assessed as reduction in cell viability at 100 uM incubated for 48 hrs by alamar blue assay relative to control; assay type: cell-based; details: ccf-sttg1, 48 h

T4 sequence (P00742 41-179 limits assumed): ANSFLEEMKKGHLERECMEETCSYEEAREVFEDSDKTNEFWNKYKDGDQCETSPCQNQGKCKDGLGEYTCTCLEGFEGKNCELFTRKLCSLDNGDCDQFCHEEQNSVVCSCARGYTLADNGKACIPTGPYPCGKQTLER
T4 sequence (P00742 235-488 limits assumed): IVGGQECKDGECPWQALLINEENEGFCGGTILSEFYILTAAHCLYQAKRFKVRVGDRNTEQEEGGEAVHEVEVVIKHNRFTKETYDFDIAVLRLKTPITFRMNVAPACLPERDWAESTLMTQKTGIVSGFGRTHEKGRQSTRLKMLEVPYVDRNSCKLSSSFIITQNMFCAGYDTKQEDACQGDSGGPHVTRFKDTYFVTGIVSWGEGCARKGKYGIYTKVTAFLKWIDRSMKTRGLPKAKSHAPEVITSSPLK
Plasminogen, sequence (P00747 97-580 limits assumed): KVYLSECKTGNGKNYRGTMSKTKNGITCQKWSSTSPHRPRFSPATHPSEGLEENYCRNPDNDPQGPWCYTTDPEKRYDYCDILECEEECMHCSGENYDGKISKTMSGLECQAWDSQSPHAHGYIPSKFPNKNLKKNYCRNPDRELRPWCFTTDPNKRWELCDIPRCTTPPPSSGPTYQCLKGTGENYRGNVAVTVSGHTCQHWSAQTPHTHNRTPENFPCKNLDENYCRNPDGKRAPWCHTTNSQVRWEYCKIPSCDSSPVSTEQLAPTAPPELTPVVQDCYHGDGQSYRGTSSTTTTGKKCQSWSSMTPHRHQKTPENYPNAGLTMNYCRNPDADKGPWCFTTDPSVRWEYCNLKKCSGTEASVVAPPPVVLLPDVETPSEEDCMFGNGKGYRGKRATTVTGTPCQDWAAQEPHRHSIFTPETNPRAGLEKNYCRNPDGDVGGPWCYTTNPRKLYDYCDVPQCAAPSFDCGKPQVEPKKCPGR
Plasminogen, sequence (P00747 581-810 limits assumed): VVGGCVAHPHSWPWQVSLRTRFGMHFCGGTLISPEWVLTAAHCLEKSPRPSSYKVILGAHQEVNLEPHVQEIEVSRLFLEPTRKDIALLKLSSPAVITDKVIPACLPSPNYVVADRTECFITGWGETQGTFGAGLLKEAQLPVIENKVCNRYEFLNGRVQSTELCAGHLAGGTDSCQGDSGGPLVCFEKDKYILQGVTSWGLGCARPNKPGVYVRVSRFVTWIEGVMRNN
Plasma kallikrein, sequence (P03952 20-390 limits assumed): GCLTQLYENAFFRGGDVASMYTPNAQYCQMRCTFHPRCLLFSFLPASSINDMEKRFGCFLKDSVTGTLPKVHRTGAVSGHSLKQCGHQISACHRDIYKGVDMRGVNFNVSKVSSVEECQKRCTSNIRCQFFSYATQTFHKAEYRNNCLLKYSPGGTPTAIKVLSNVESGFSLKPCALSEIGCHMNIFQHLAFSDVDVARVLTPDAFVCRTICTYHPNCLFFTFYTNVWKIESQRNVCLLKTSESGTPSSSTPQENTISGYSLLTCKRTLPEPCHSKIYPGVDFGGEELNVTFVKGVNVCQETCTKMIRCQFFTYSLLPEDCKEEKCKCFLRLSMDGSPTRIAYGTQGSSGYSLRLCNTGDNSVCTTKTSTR
Plasma kallikrein, sequence (P03952 391-638 limits assumed): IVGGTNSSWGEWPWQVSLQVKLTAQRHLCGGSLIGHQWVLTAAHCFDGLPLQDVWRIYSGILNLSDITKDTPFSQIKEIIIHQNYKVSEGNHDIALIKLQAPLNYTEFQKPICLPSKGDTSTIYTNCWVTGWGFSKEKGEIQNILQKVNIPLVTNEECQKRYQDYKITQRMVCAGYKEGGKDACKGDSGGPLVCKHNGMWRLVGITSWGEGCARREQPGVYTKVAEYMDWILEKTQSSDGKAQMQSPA
Coagulation factor XI, sequence (P03951 19-387 limits assumed): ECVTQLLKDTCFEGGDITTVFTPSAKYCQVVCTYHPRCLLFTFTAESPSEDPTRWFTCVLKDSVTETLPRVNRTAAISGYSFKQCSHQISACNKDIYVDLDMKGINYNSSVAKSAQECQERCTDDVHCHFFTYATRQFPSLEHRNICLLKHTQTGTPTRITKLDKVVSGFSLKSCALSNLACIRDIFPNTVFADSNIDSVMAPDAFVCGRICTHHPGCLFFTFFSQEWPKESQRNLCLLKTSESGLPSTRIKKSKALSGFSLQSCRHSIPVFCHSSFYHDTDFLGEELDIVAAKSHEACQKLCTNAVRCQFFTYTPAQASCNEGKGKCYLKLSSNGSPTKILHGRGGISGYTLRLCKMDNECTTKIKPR
Coagulation factor XI, sequence (P03951 388-625 limits assumed): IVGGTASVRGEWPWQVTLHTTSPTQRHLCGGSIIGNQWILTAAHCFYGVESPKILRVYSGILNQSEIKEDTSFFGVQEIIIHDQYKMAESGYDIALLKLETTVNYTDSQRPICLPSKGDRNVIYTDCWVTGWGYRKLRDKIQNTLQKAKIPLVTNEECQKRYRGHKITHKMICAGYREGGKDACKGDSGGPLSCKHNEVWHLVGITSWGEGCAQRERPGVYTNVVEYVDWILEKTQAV

SMILES	Activity [1]	IC50 [2]	Activity [3]	inhibition [5]	inhibition [6]	IC50 [7]	IC50 [8]	IC50 [9]	Ratio IC50 [10]	IC50 [11]	IC50 [12]	IC50 [14]	other results
O=C(NC[C@H]1CN(c2ccc(N3CCOCC3=O)cc2)C(=O)O1)c1ccc(Cl)s1 [RIVAROXABAN]	335%	> 5 µM	1302%	-3%	inactive	> 33 µM	–	–	–	–	–	–	inhibition [4]: 55%
Nc1nc(-c2ccccn2)nn1C(=O)Cc1ccccc1I	92%	–	6%	89%	–	0.062 µM	> 5 µM	> 5 µM	29	> 5 µM	1.82 µM	> 5 µM	inhibition [13]: 47%; inhibition [15]: 2%; inhibition [16]: 41%
Cn1c(CNc2ccc(C(=N)N)cc2)nc2cc(C(=O)N(CCC(=O)O)c3ccccn3)ccc21 [DABIGATRAN]	252%	–	–	-1%	inactive	–	–	–	–	–	–	–	Ki [2]: 0.05 µM; Activity [17]: 72.4 AU/L; Activity [18]: 678 AU.min/L; Tmax [19]: 25.5 min; inhibition [20]: 34%; T1/2 [21]: 15.2 min
Nc1nc(-c2ccccn2)nn1C(=O)c1ccccc1	143%	> 5 µM	12%	81%	–	0.132 µM	> 5 µM	> 5 µM	–	> 5 µM	0.235 µM	> 5 µM	APTT [22]: 108 s; IC50 [23]: > 5 µM; IC50 [24]: > 5 µM; IC50 [25]: 7.93 µM
Nc1nc(-c2ccccn2)nn1C(=O)c1ccc(NC(=O)c2ccccc2)cc1	35%	> 5 µM	2%	89%	–	0.109 µM	> 5 µM	–	> 18	–	–	–	Activity [26]: 13%; Activity [27]: 223 Da; inhibition [28]: 38%; inhibition [29]: inactive; Activity [30]: 35%
